PMC10633821 (RSC Advances, 2023)

What was measured:
Assay type in all cases: cell-based
[1] = MTT assay, cytotoxicity on normal breast cells MCF-10A; details: human, MCF-10A cells (normal breast cells)
MCF-7 cells [2] = test: MTT assay, anti-proliferative activity on MCF-7 cells; details: Homo sapiens, MCF7, 48 h, read-out: IC50, growth/viability of MCF-7 cells
[3] = target: human DNA topoisomerase II-β (TOPII-β) (Homo sapiens, UniProt Q02880); test: Topoisomerase II activity in MCF-7 cells; details: ELISA kit
In short: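 Sandwich ELISA for human TOPII-β, run per the kit protocol. Standards and samples were incubated 2 h at 37 °C, then biotin-antibody 1 h at 37 °C, three washes, HRP-avidin 1 h at 37 °C and five washes. TMB substrate was added for 15–30 min at 37 °C in the dark, then stop solution. OD450 was read within 5 min, in triplicate.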

MCF-7 cells [4] = test: Cell cycle analysis by flow cytometry; details: MCF-7, 3b at IC50 (1.85 μM), 48 h
In short: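 MCF-7 cells were seeded, held 12 h at 37 °C, then treated for 48 h. Cells were collected and fixed in 75% ethanol at 20 °C for 18 h. They were rinsed in PBS, centrifuged, and exposed to RNase plus propidium iodide. DNA content was read by FACS Calibur flow cytometry to give cell-cycle phase distribution.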

MCF-7 cells [5] = test: Annexin V-FITC/PI assay of apoptosis and necrosis; details: MCF-7, 3b at IC50 (1.85 μM), 48 h
In short: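 MCF-7 cells were treated for 48 h, then harvested and washed twice in PBS by centrifugation (180 g, 10 min, 4 °C). Cells were resuspended in binding buffer with Annexin V-FITC for 10 min at ambient temperature, then diluted with more binding buffer. PI was added immediately before FACS Calibur flow cytometry to separate apoptotic from necrotic cells.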

Chain of human DNA topoisomerase II-β (TOPII-β) (Q02880 whole entry): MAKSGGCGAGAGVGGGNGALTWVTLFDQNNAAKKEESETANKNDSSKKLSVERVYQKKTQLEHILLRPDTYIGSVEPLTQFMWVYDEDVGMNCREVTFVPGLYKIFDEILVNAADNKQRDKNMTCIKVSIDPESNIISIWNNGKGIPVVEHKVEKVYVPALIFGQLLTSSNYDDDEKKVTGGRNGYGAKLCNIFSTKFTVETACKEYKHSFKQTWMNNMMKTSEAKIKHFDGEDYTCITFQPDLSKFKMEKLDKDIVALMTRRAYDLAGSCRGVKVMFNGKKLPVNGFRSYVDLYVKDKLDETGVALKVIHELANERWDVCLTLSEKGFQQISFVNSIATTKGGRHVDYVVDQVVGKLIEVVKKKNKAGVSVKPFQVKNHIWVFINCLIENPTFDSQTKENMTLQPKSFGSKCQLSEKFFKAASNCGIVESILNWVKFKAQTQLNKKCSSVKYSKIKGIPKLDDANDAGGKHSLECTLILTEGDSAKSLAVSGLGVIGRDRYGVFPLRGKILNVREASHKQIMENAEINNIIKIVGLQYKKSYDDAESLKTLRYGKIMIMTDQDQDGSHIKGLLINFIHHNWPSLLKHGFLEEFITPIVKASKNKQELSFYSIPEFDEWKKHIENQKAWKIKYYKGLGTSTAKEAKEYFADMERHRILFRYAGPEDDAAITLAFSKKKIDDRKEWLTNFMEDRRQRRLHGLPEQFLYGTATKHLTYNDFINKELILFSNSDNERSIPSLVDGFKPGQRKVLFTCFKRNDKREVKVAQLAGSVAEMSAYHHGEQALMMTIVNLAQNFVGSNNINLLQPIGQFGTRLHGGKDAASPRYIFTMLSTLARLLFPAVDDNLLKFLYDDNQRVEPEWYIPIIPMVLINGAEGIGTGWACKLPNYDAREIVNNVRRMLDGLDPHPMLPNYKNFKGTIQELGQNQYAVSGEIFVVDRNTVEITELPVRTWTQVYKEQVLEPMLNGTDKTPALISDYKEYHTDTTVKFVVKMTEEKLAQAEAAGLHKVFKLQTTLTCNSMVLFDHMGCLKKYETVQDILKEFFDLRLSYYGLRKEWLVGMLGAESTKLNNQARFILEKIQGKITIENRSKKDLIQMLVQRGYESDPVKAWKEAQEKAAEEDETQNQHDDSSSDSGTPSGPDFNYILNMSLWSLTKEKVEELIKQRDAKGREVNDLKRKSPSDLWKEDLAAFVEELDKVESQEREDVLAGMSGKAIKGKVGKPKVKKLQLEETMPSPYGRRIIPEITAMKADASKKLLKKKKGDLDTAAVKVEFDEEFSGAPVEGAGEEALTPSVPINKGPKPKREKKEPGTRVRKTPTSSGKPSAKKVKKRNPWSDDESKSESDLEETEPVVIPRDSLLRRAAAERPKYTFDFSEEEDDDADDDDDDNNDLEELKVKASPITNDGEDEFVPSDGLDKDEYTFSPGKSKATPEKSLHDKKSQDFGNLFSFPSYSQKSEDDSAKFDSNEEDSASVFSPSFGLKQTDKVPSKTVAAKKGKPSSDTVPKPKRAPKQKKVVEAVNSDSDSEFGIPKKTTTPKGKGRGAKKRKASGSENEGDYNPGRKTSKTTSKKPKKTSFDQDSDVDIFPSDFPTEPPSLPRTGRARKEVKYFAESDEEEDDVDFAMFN

Question: With `COc1cccc2cc(C3=Nc4ccccc4NC3)c(=O)oc12` [compound 3b, 2-(8-Methoxy-coumarin-3yl)-3,4-dihydroquinoxaline] as the compound, how does the IC50 at 48 h [1] read?
Answer: 33.7 ± 2.04 µM

Question: What about the IC50 (MCF-7 cells [2]) of the same compound?
Answer: 1.85 ± 0.11 µM

Question: And the “reduction of topo II enzyme in comparison to untreated control cells” value [3]?
Answer: 6.5 fold

Question: And the “percentage of cells in the pre-G1 phase” value (MCF-7 cells [4]; untreated control 2.02%)?
Answer: 42.39%

Question: What about the “percentage of cells in the G2/M phase (%DIP G2/M)” value (MCF-7 cells [4]; untreated control 11.65%) of the same compound?
Answer: 6.52%

Question: What about the “proportion of cells in the S phase (%DIP S)” value (MCF-7 cells [4]; untreated control 32.89%) of the same compound?
Answer: 47.12%

Question: And the “percentage of cells in the G0/G1 phase (%DIP G1)” value (MCF-7 cells [4]; untreated control 55.46%)?
Answer: 46.36%

Question: What about the “increase in early apoptosis vs untreated control” value (MCF-7 cells [5]) of the same compound?
Answer: 51.7 fold

Question: And the “increase in programmed cell death vs untreated cells” value (MCF-7 cells [5])?
Answer: 21 fold

Question: And the “proportion of cells in late-stage apoptosis” value (MCF-7 cells [5]; control 0.29%)?
Answer: 12.42%

Question: And the “proportion of cells in early apoptosis” value (MCF-7 cells [5]; control 0.51%)?
Answer: 26.39%

Question: And the “proportion of cells suffering necrosis” value (MCF-7 cells [5]; untreated 1.2%)?
Answer: 3.58%

Question: And the “total programmed cell death” value (MCF-7 cells [5]; untreated cells 2.02%)?
Answer: 42.39%

Question: Which IC50 (MCF-7 cells [2]) does the source give for `COc1cccc2cc(-c3cnc4ccccc4n3)c(=O)oc12` [compound 4b, 2-(8-Methoxycoumarin-3-yl)-quinoxaline] here?
Answer: 4.08 µM

Question: For `COc1ccc(Br)c2cc(-c3cnc4ccccc4n3)c(=O)oc12` [compound 5, 2-(5-bromo-8-methoxy-coumarin-3-yl)-quinoxaline], which IC50 (MCF-7 cells [2]) is on record?
Answer: 55 µM

Question: Which IC50 (MCF-7 cells [2]) does the source give for `Oc1c(N=Nc2ccccc2)cc(Br)cc1C1=CNc2ccccc2N1` [compound 7, 2-(5-bromo-3-phenylazo-2-hydroxyphenyl)-1,4-dihydro quinoxaline] here?
Answer: 8.6 µM
